Test results published in article PMC10432884 (Clinical and Translational Science, 2023).

Legend:
[1] = MAD phase pharmacokinetics; format: in vivo, human; conditions: for AUC / Cmax / concentration at 11 day / concentration at 12 day / concentration at 13 day / concentration at 14 day / Tmax / concentration at 1 day: human, plasma, oral; for AUC: AUC τ; for Cmax: C max; for concentration at 11 day / concentration at 12 day / concentration at 13 day / concentration at 14 day / concentration at 1 day: C trough; for concentration at 11 day: day 11; for concentration at 12 day: day 12; for concentration at 13 day: day 13
Summary of the method: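 MAD phase, 2–15 mg q.d. oral for 14 days. Plasma was sampled predose daily and 15 min–48 h on days 1 and 14. Urine was pooled over 24 h on days 1 and 14. One CSF sample was taken 3 h postdose on day 7 (10 mg cohort). All matrices were assayed by validated LC-MS/MS. Derived: Cmax, Tmax, t1/2, AUCτ, Ctrough, peak-to-trough ratio, accumulation ratios, and CSF/plasma ratio corrected for protein binding. Results reported as geometric means (95% CI) and medians.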

[2] = Plasma protein binding, equilibrium dialysis; format: in vitro ADME, human; conditions: assumed from protein binding
Summary of the method: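 In vitro equilibrium dialysis of test compound at 1 and 10 μM in human plasma (also mouse, rat, dog and monkey). Mean percentage bound was determined. The free fraction was used to correct CSF/plasma concentration ratios.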

[3] = MAD 15 mg q.d., accumulation ratio from C max
[4] = MAD 15 mg q.d., accumulation ratio from C trough
[5] = MAD 15 mg q.d., effective half-life based on accumulation
[6] = 2 mg, GeoMean, MAD 2 mg q.d., day 14
[7] = 2 mg, Median, MAD 2 mg q.d., day 14
[8] = 5 mg, GeoMean, MAD 5 mg q.d., day 1
[9] = 5 mg, GeoMean, MAD 5 mg q.d., day 14
[10] = 5 mg, Median, MAD 5 mg q.d., day 1
[11] = 5 mg, Median, MAD 5 mg q.d., day 14
[12] = 10 mg, GeoMean, MAD 10 mg q.d., day 1
[13] = 10 mg, GeoMean, MAD 10 mg q.d., day 14
[14] = 10 mg, Median, MAD 10 mg q.d., day 1
[15] = 10 mg, Median, MAD 10 mg q.d., day 14
[16] = 15 mg, GeoMean, MAD 15 mg q.d., day 1
[17] = 15 mg, GeoMean, MAD 15 mg q.d., day 14
[18] = 15 mg, Median, MAD 15 mg q.d., day 1
[19] = 15 mg, Median, MAD 15 mg q.d., day 14

SMILES: Fc1ccccc1Cc1nc(-c2nc(C(F)(F)F)n[nH]2)cn2ccnc12 [zagociguat, 8‐(2‐fluorobenzyl)‐6‐(3‐(trifluoromethyl)‐1H‐1,2,4‐triazol‐5‐yl)imidazo[1,2‐a]pyrazine]
- R max, GeoMean [1, 3]: 3.61
- R max, Median [1, 3]: 3.54
- R through, GeoMean [1, 4]: 3.73
- R through, Median [1, 4]: 3.81
- t 1/2_eff, GeoMean [1, 5]: 52.80 h
- t 1/2_eff, Median [1, 5]: 51.81 h
- Dose linearity analysis using AUC τ and C max ([1]; MAD day 1 and day 14 (Table S6)): indicated dose proportionality
- Day on which steady-state was attained ([1]; MAD, all doses administered, Helmert contrasts of trough concentrations): 11 days
- AUC ([1]; both, 2 mg, GeoMean, MAD 2 mg q.d., day 1): 4500 ng·h/mL
- AUC ([1]; both, 2 mg, GeoMean, MAD 2 mg q.d., day 14): 16900 ng·h/mL
- AUC ([1]; both, 2 mg, Median, MAD 2 mg q.d., day 1): 4520 ng·h/mL
- AUC ([1]; both, 2 mg, Median, MAD 2 mg q.d., day 14): 17000 ng·h/mL
- Cmax ([1]; 2 mg, GeoMean, MAD 2 mg q.d., day 1): 260 ng/mL
- Cmax [1, 6]: 880 ng/mL
- Cmax ([1]; 2 mg, Median, MAD 2 mg q.d., day 1): 268 ng/mL
- Cmax [1, 7]: 888 ng/mL
- concentration at 11 day ([1]; 2 mg, GeoMean, MAD 2 mg q.d.): 587 ng/mL
- concentration at 12 day ([1]; 2 mg, GeoMean, MAD 2 mg q.d.): 593 ng/mL
- concentration at 13 day ([1]; 2 mg, GeoMean, MAD 2 mg q.d.): 616 ng/mL
- concentration at 14 day [1, 6]: 624 ng/mL
- concentration at 11 day ([1]; 2 mg, Median, MAD 2 mg q.d.): 579 ng/mL
- concentration at 12 day ([1]; 2 mg, Median, MAD 2 mg q.d.): 584 ng/mL
- concentration at 13 day ([1]; 2 mg, Median, MAD 2 mg q.d.): 610 ng/mL
- concentration at 14 day [1, 7]: 632 ng/mL
- Tmax ([1]; 2 mg, T max, Median, MAD 2 mg q.d., day 1): 1 h
- Tmax ([1]; 2 mg, T max, Median, MAD 2 mg q.d., day 14): 1 h
- AUC [1, 8]: 11000 ng·h/mL
- AUC [1, 9]: 42100 ng·h/mL
- AUC [1, 10]: 11500 ng·h/mL
- AUC [1, 11]: 43900 ng·h/mL
- Cmax [1, 8]: 602 ng/mL
- Cmax [1, 9]: 2080 ng/mL
- Cmax [1, 10]: 597 ng/mL
- Cmax [1, 11]: 2230 ng/mL
- concentration at 1 day [1, 8]: 389 ng/mL
- concentration at 11 day ([1]; 5 mg, GeoMean, MAD 5 mg q.d.): 1480 ng/mL
- concentration at 12 day ([1]; 5 mg, GeoMean, MAD 5 mg q.d.): 1500 ng/mL
- concentration at 13 day ([1]; 5 mg, GeoMean, MAD 5 mg q.d.): 1510 ng/mL
- concentration at 14 day [1, 9]: 1540 ng/mL
- concentration at 1 day [1, 10]: 410 ng/mL
- concentration at 11 day ([1]; 5 mg, Median, MAD 5 mg q.d.): 1540 ng/mL
- concentration at 12 day ([1]; 5 mg, Median, MAD 5 mg q.d.): 1580 ng/mL
- concentration at 13 day ([1]; 5 mg, Median, MAD 5 mg q.d.): 1580 ng/mL
- concentration at 14 day [1, 11]: 1640 ng/mL
- Tmax ([1]; 5 mg, T max, Median, MAD 5 mg q.d., day 1): 2 h
- Tmax ([1]; 5 mg, T max, Median, MAD 5 mg q.d., day 14): 3 h
- AUC [1, 12]: 20100 ng·h/mL
- AUC [1, 13]: 76800 ng·h/mL
- AUC [1, 14]: 21500 ng·h/mL
- AUC [1, 15]: 82100 ng·h/mL
- Cmax [1, 12]: 1070 ng/mL
- Cmax [1, 13]: 3910 ng/mL
- Cmax [1, 14]: 1140 ng/mL
- Cmax [1, 15]: 4050 ng/mL
- concentration at 1 day [1, 12]: 751 ng/mL
- concentration at 11 day ([1]; 10 mg, GeoMean, MAD 10 mg q.d.): 2760 ng/mL
- concentration at 12 day ([1]; 10 mg, GeoMean, MAD 10 mg q.d.): 2910 ng/mL
- concentration at 13 day ([1]; 10 mg, GeoMean, MAD 10 mg q.d.): 2840 ng/mL
- concentration at 14 day [1, 13]: 2850 ng/mL
- concentration at 1 day [1, 14]: 750 ng/mL
- concentration at 11 day ([1]; 10 mg, Median, MAD 10 mg q.d.): 3090 ng/mL
- concentration at 12 day ([1]; 10 mg, Median, MAD 10 mg q.d.): 3240 ng/mL
- concentration at 13 day ([1]; 10 mg, Median, MAD 10 mg q.d.): 3190 ng/mL
- concentration at 14 day [1, 15]: 2820 ng/mL
- Tmax ([1]; 10 mg, T max, Median, MAD 10 mg q.d., day 1): 3 h
- Tmax ([1]; 10 mg, T max, Median, MAD 10 mg q.d., day 14): 2.2 h
- AUC [1, 16]: 31300 ng·h/mL
- AUC [1, 17]: 116000 ng·h/mL
- AUC [1, 18]: 30100 ng·h/mL
- AUC [1, 19]: 112000 ng·h/mL
- Cmax [1, 16]: 1620 ng/mL
- Cmax [1, 17]: 5850 ng/mL
- Cmax [1, 18]: 1530 ng/mL
- Cmax [1, 19]: 5800 ng/mL
- Tmax ([1]; 15 mg, T max, Median, MAD 15 mg q.d., day 1): 3 h
- Tmax ([1]; 15 mg, T max, Median, MAD 15 mg q.d., day 14): 3.5 h
- Tmax ([1]; Median observed T max, range, MAD all doses, days 1 and 14): 1 to 3.5 h
- Drug accumulation ([1]; treatment period of 14 days): moderate drug accumulation
- Free zagociguat concentration in human plasma, of total concentration [2]: 1.11%
